# The list is not random: actives were taken first. Their share in the collection is about 2.1%.
# Runt-CBFb FRET = Runt domain-CBFb interaction inhibition | Q01196+Q13951 | Cerulean-Runt/Venus-CBFb FRET ratio 530/480, 1 h | inhibition, % at 20 µM | 220,000 tested, 0.46% active | AID 1496;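 active = inhibition over about 50% at 20 µM in the single-dose screen, limit read from the data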;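 note: 0% = DMSO wells and 100% = excess unlabeled CBFb competitor control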
#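 Measured by: fluorescence energy transfer, 422 nm excitation, 530/480 nm emission; Assay system: Cerulean-Runt domain; Medium: Tris pH 7.5 buffer with BSA; Measure: loss of energy transfer signal; Controls: 5 µM unlabeled CBFb as full-inhibition high control; Incubation: protein complex preformed 1 h, compound exposure 1 h, room temperature, dark.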
# RanGTP-Imp inh = inhibitors of RanGTP-importin-beta interaction, primary screen, biochemical, FRET, CFP-Ran, YFP-importin-beta, homogeneous; 300,000 tested, 1.1% active; inhibition, % (no concentration beside the values); cell-free CFP-Ran/YFP-importin-beta FRET ratio; AID 2216;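 active = more than half of the replicate wells show a fall in the fluorescence ratio signal beyond about 16%, limit read from the data, passing the limit was not always enough; inconclusive = exactly half of the replicate wells pass the set limit; inactive = fewer than half of replicates pass the limit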;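 note: 0% = DMSO wells and 100% = Ran loaded with GDP instead of GTP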
# Hck Nef HTS = inhibitors of human Hck kinase activated by Nef; Recombinant Hck-YEEI plus Nef, Z-Lyte FRET kinase assay; inhibition, % at 20 µM; 220,000 tested, 0.68% active;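 active = Hck-Nef kinase inhibition above about 50%, limit read from the data; inactive = inhibition below that limit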;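 note: 0% = DMSO with Hck plus Nef and 100% = Hck alone without Nef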
# TbHK1 inh = T. brucei hexokinase 1 inhibition; recombinant TbHK1, G6PDH-coupled NADH A340; inhibition, % at 10 µM; 220,000 tested, 0.11% active; AID 1430;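 active = inhibition of 50% or more in the single-dose primary screen; inactive = inhibition below 50%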
# Runt-SMMHC FRET = inhibitors of human RUNX1 Runt domain binding to CBFb-SMMHC; Q01196+Q13951; Cerulean-Runt/Venus-CBFb-SMMHC FRET ratio 530/480, 1 h; inhibition, % at 20 µM; 220,000 tested, 0.74% active; AID 1434;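 active = mean inhibition across duplicate retests at 20 µM reaching about 50%, limit read from the data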;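 note: 0% = DMSO wells and 100% = wells with excess untagged CBFb-SMMHC; inhibitors lower the FRET ratio by blocking Runt binding to CBFb-SMMHC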
# p97 inhibitor = inhibitors of human p97 ATPase | recombinant p97 ATPase, Kinase-Glo ATP luminescence, 3 h | 220,000 tested, 0.42% active | AID 1481 | inhibition, % at 8 µM | P55072; in the data active = inhibition above about 15%;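 note: 0% = DMSO vehicle and 100% = wells lacking enzyme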
# Target sequence (P55072 whole entry, looked up): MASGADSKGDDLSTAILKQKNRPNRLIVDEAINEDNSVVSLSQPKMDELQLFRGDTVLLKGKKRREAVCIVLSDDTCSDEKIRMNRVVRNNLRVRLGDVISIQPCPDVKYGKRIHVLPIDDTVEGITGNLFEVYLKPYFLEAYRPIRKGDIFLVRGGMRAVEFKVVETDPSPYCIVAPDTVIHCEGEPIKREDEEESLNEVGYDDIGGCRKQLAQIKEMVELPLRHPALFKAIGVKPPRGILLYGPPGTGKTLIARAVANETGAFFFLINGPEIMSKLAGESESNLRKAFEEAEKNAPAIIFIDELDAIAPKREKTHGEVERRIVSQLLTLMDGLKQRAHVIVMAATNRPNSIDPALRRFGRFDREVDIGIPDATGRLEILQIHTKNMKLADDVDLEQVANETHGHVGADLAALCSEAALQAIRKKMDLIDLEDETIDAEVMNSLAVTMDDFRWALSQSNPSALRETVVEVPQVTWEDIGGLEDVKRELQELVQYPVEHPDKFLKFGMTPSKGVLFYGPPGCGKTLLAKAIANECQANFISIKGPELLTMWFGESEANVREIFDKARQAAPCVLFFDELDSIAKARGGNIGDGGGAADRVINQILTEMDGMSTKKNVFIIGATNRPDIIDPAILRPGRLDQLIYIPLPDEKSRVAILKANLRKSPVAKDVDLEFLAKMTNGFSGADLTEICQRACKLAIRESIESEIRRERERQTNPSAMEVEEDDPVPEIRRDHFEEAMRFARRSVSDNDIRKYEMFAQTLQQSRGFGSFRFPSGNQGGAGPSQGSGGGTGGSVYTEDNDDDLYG
# Hck Nef conf = Hck-Nef kinase inhibition, confirmation | calls only at 10 µM | AID 463188 | Recombinant Hck-YEEI:Nef, Z-Lyte FRET kinase assay | shares compounds with Hck Nef HTS | 1,300 tested, 28% active;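 active = average inhibition of at least 50%, with Z-scores no higher than 3 in both the phospho-tyrosine peptide and fluorescence counterscreens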
# * hit, by the source's call; i = inactive; ? = inconclusive; . = no result given; + = active, no number.
SMILES,Runt-CBFb FRET,RanGTP-Imp inh,Hck Nef HTS,TbHK1 inh,Runt-SMMHC FRET,p97 inhibitor,Hck Nef conf
CC(C)N1CC(O)=C(c2nc3ccccc3[nH]2)C1=N,0.1,0.3,56.1*,3.1,-2.8,3.2,+
C/C(=N\NC(=O)c1ccc(OC2OCCOC2Oc2ccc(C(=O)N/N=C(\C)c3ccncc3)cc2)cc1)c1ccncc1 (stereo unspecified),-3.3,-7.5,61.5*,-29.1,-0.3,10.0,i
N#Cc1ccc(/C=C\c2nccc3c2[nH]c2ccccc23)cc1,16.9,102.7*,57.3*,-3.3,89.6,3.4,i
CN1CCN(c2cc(-c3ccccc3)nc3cc(-c4ccc(F)cc4)nn23)CC1,-5.5,0.3,7.2,-26.0,2.9,-0.3,.
COc1cc2[nH]c(=S)n(Cc3cccs3)c(=O)c2cc1OC,-1.2,?,58.9*,-7.7,-4.2,4.5,i
COc1ccccc1-c1nnc(SC(C)C(=O)Nc2ccc(C(N)=O)cc2)o1 (stereo unspecified),.,1.0,.,.,.,.,.
CCC(=O)N1CCc2cc(S(=O)(=O)NC(CC(C)C)C(=O)N3CCc4ccccc43)ccc21 (stereo unspecified),-1.0,.,-4.9,1.6,-1.8,-7.3,.
CNC(=O)c1sc(N2N=C3/C(=C/c4ccccc4)CCCC3C2c2ccccc2)nc1C (stereo unspecified),-39.4,-1.2,-2.5,-19.1,-61.8,-5.5,.
COc1cccc(N2CC(C(=O)Nc3nnc(SCC(=O)Nc4cc(C)on4)s3)CC2=O)c1 (stereo unspecified),-8.8,-4.1,52.0*,3.2,-5.8,3.4,+
Cc1ccc(-c2nn(-c3ccccc3)cc2/C=C2\SC(=S)N(CC(=O)O)C2=O)cc1,-2.0,-1.7,57.8*,19.6,-13.8,-15.0,i
COc1ccc(C(=O)Nc2c3c(nn2-c2ccc([N+](=O)[O-])cc2)CS(=O)(=O)C3)cc1,.,-0.4,.,.,.,.,.
O=C(CSc1nnc(C2CCCCC2)n1Cc1ccccc1)NCc1ccco1,0.5,-4.4,2.4,11.0,0.4,-6.0,.
N#Cc1cccc(NC(=O)COC(=O)c2cccc(N3C(=O)c4ccccc4C3=O)c2)c1,-3.4,2.2,56.3*,0.4,3.3,4.0,i
CC(=O)Oc1ccc2c(C)cc(=O)oc2c1,8.8,0.1,86.0*,-26.3,19.1,-1.6,i
Cc1[nH][nH]c(=O)c1C(c1c(C)[nH][nH]c1=O)c1cn(C)c2ccccc12,-1.9,.,92.2*,-14.4,-11.6,6.4,+
COc1ccc(C2=CC3=C(Br)C(=O)C(C)(O)C(=O)C3=CO2)cc1 (stereo unspecified),-3.9,-2.3,95.2*,-6.5,2.2,.,+
Cc1ccc2occ(C3NC(C(=O)O)CS3)c(=O)c2c1 (stereo unspecified),6.1,-3.0,82.5*,28.1,5.4,6.0,+
N/C(=N\OC(=O)COc1ccc2ccccc2c1Br)c1ccncc1,-10.9,-4.1,2.8,-6.4,-0.6,-1.2,.
O=C1N=C(N2CCN(c3ccccc3)CC2)S/C1=C/c1ccco1,-1.1,-1.0,52.2*,-71.6,2.4,6.1,i
CN1C(=O)Cc2cc(S(=O)(=O)NCc3c(F)cccc3Cl)ccc21,.,-0.5,.,.,.,.,.
Cc1nc(Nc2ccc(C(=O)O)cc2)sc1-c1ccccc1,-1.9,-3.3,56.3*,-36.4,-3.1,7.4,i
COc1ccc(/C=N/Nc2cn[nH]c(=O)c2Cl)cc1,0.7,2.0,72.2*,-60.9,-0.2,3.3,+
CN(C)/N=C/c1ccc(P(c2ccc(/C=N/N(C)C)o2)c2ccc(/C=N/N(C)C)o2)o1,-4.0,-2.5,7.1,-55.4,-2.0,-6.3,.
Oc1[nH]c2ccccc2c1N=Nc1ncnc2c1oc1ccccc12,-1.9,-5.7,56.2*,-47.3,-11.1,3.5,i
O=S(=O)(Nc1cc(Cl)ccc1N1CCCCC1)c1cccs1,1.5,1.4,-0.6,7.0,0.0,-9.4,.
SMILES,Runt-CBFb FRET,RanGTP-Imp inh,Hck Nef HTS,TbHK1 inh,Runt-SMMHC FRET,p97 inhibitor,Hck Nef conf
CC(C)COP(=O)(OCC(C)C)C(O)c1ccc(N(C)C)cc1 (stereo unspecified),-0.5,4.2,17.7,-4.3,-3.4,5.0,.
O=C(N/N=C/c1ccc(-c2ccc(Cl)c(C(=O)O)c2)o1)c1cc2c(ccc3ccccc32)o1,12.7,8.0,71.7*,-30.6,80.3*,5.4,+
Cc1ccc[n+](-c2nc([O-])sc2C=O)c1,-11.5,.,21.4,-12.7,-44.6,1.9,.
Nc1nc2c(s1)CCc1c-2cnn1-c1ccccc1,29.7,4.5,-2.4,39.4,32.0,15.5*,.
CC[C@H](C)NC(=O)CCCCCn1c(=S)[nH]c2c([nH]c3ccc(OC)cc32)c1=O,-2.0,-0.7,51.6*,7.4,-0.4,-3.5,i
O=C(NNC(=O)C12CC3CC(CC(C3)C1)C2)c1csc(N2CCOCC2)n1,.,7.7,.,.,.,.,.
Cc1cccc(-c2oc(C)c(C)[n+]2[O-])c1,2.2,-2.9,-14.1,0.3,4.1,2.7,.
C=CCNC(=O)c1ccccc1NC(=O)C1CC(=O)N(C(C)C)C1 (stereo unspecified),.,0.5,.,.,.,.,.
Cc1ccc(N2C(=O)c3ccccc3NC2(C(=O)O)c2ccccc2)cc1Cl (stereo unspecified),.,-1.2,.,.,.,.,.
CC(CNC(=O)CCS(=O)(=O)c1ccc2c(c1)NC(=O)CO2)c1ccccc1 (stereo unspecified),.,-0.9,.,.,.,.,.
COc1cccc(CN(C)C(=S)Nc2ccc(C)c(C)c2)c1,1.8,2.5,24.2,0.4,-4.0,-3.9,.
COc1cc2c(c(OC)c1O)C(=O)CO2,1.8,-2.3,-0.2,-27.4,-5.8,6.8,.
CCOC(=O)C1=NN(c2ccccc2)C2=NC(C)=C(C(=O)OC)C(c3ccc(C)cc3)N12 (stereo unspecified),-0.8,1.6,2.6,-16.8,7.7,4.6,.
CCN(CC)c1ccc(NC(=O)Cn2c(C(C)NC(=O)c3ccc(C)cc3)nc3ccccc32)cc1 (stereo unspecified),3.8,-0.5,82.5*,12.0,3.1,2.3,+
COc1ccc2cc3cc(C(=O)Nc4ccc5c(c4)OCCO5)oc3nc2c1,-7.0,-1.4,51.8*,-22.3,-40.7,1.3,i
CCOC(=O)N1CCN(c2nc(-c3ccccc3)c3ccccc3n2)CC1,.,17.8*,.,.,.,.,.
CCOC(=O)N1CCN(C(=O)c2ccc3c(=O)n(-c4ccc(F)cc4)c(=S)[nH]c3c2)CC1,-0.2,2.3,53.2*,-14.4,2.4,-2.1,i
COC(=O)c1ccc(NC(=O)C(=O)c2cn(CC(=O)N3CCOCC3)c3ccccc23)cc1,.,0.9,.,.,.,.,.
CCNC(=O)/C(C#N)=C/c1c(N2CCN(Cc3ccc4c(c3)OCO4)CC2)nc2c(C)cccn2c1=O,50.3*,9.3,4.4,-16.3,63.2*,4.7,.
COc1ccc(NC(=S)N2CCN(CCN3C(=O)c4cccc5cccc(c45)C3=O)CC2)cc1,-1.2,2.6,129.1*,-12.9,-2.0,0.1,i
O=[n+]1cc(-c2cccc3ccccc23)n([O-])c2c1CCC2,1.2,3.9,1.9,-3.2,-7.4,3.4,.

# Screens (PubChem BioAssay)
